From ChEMBL document CHEMBL3352407, “Griseorhodins D-F, neuroactive intermediates and end products of post-PKS tailoring modification in Griseorhodin biosynthesis” (J Nat Prod, 2014)
Active and inactive are the calls of the source. No cut-off for these calls is given here.

Test system: DRG neuron
Test: Increase in Ca2+ uptake in mouse DRG neurons at 20 ug/ml by Fura-2 dye-based fluorescence microscopy
Type: functional
In short: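 Mouse DRG cells plated in medium with additives and loaded with the Ca2+ dye Fura-2 AM. Compound applied directly at 20 μg/mL. Read-out is the fraction of cells showing a rise in Ca2+ concentration.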

Cc1cc2cc(CCC(=O)O)c(O)c(O)c2c(=O)o1
Activity: Active
